Measured values from ChEMBL document CHEMBL2321713 (Bioorg Med Chem, 2013).

How the values were obtained:
[1] = Elimination half life in human liver microsomes by HPLC/MS analysis; type: ADME, Microsome; settings: read-out: beta t1/2
In short: (§1)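 Rat or human liver microsomal incubations at 37 °C were analysed for percent parent remaining over incubation time. k is the slope of the linear regression of ln(% remaining) versus time, and t1/2 = 0.693/k. In vitro intrinsic clearance was derived from t1/2 and used to predict hepatic clearance.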

[2] = Elimination half life in rat liver microsomes by HPLC/MS analysis; type: ADME, Microsome; settings: read-out: beta t1/2; in short: as §1
[3] = Intrinsic clearance in rat liver microsomes after 30 mins by HPLC/MS analysis; type: ADME, Microsome; settings: read-out: CLH; in short: as §1
[4] = Intrinsic clearance in human liver microsomes after 30 mins by HPLC/MS analysis; type: ADME, Microsome; settings: read-out: CLH; in short: as §1
Homo sapiens [5] = organism: Homo sapiens; experiment: Selectivity ratio of Ki for human MT1 receptor to Ki for human MT2 receptor
In short: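 Whole-cell competition binding on CHO cells stably expressing hMT1 or hMT2, 1.5×10^5 cells per tube. Incubated 60 min at 4 °C, then filtered through GF/C and counted. Means of duplicate experiments. Ratio is MT1 Ki/MT2 Ki.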

Liver microsomes [6] = experiment: Drug metabolism in rat liver microsomes assessed as aromatic ring hydroxylation after 30 mins by LC-UV/MS analysis; type: ADME, Microsome; settings: 0.5 h
In short: (§2)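 Rat or human liver microsomes (20 mg protein/ml suspension) were added to start reactions after test compound (1 mM stock) in 50 mM Tris-Cl pH 7.4 with MgCl2 was pre-incubated 30 min at 37 °C. Incubation ran 30 min at 37 °C, shaken in air. Reactions were quenched with ice-cold dichloromethane plus internal standards. Metabolites were separated on C18 (acetonitrile/water gradient 40→60%) and identified by positive-mode MS.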

Liver microsomes [7] = experiment: Drug metabolism in human liver microsomes assessed as C3'-demethylation after 30 mins by LC-UV/MS analysis; type: ADME, Microsome; settings: 0.5 h; in short: as §2
Liver microsomes [8] = experiment: Drug metabolism in human liver microsomes assessed as aromatic ring hydroxylation after 30 mins by LC-UV/MS analysis; type: ADME, Microsome; settings: 0.5 h; in short: as §2
[9] = molecular target: T1, Melatonin receptor type 1A (Homo sapiens, UniProt P48039); experiment: Agonist activity at human MT1 receptor expressed in CHO cells coexpressing Galpha protein 16z25 assessed as increase in calcium mobilization measured for 3 mins by FLIPR assay; type: functional, cell-based
In short: (§3)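 CHO cells stably expressing human MT1 or MT2 with chimeric Gα16z25 were seeded in growth medium the day before. Fluorescence at 488 nm excitation was followed for 3 min after agonist addition.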

[10] = molecular target: T2, Melatonin receptor type 1B (Homo sapiens, UniProt P49286); experiment: Displacement of [3H]melatonin from human MT2 receptor expressed in CHO cells after 60 mins by microbeta scintillation method; type: cell-based
T2 sequence (P49286 whole entry): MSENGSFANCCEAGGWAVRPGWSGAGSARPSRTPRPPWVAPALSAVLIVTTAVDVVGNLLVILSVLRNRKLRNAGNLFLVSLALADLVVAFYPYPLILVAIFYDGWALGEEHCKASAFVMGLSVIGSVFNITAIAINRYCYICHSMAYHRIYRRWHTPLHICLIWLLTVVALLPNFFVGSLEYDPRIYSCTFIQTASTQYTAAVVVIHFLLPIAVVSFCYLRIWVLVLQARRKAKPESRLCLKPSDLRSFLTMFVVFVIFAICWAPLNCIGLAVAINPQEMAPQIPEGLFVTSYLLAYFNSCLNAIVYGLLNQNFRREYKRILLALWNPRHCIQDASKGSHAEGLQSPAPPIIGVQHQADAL

Liver microsomes [11] = experiment: Drug metabolism in rat liver microsomes assessed as C3-demethylation after 30 mins by LC-UV/MS analysis; type: ADME, Microsome; settings: 0.5 h; in short: as §2
Liver microsomes [12] = experiment: Drug metabolism in human liver microsomes assessed as C3-demethylation after 30 mins by LC-UV/MS analysis; type: ADME, Microsome; settings: 0.5 h; in short: as §2
Liver microsomes [13] = experiment: Drug metabolism in rat liver microsomes assessed as C3'-demethylation after 30 mins by LC-UV/MS analysis; type: ADME, Microsome; settings: 0.5 h; in short: as §2
[14] = molecular target: T1, Melatonin receptor type 1A; experiment: Displacement of [3H]melatonin from human MT1 receptor expressed in CHO cells after 60 mins by microbeta scintillation method; type: cell-based
Homo sapiens [15] = organism: Homo sapiens; experiment: Selectivity ratio of EC50 for human MT1 receptor to EC50 for human MT2 receptor
In short: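 Ca2+ mobilization (FLIPR) in CHO clonal lines stably co-expressing hMT1 or hMT2 with chimeric Gα16z25. Cells seeded a day before, loaded with 2 µM Fluo-4 in HBSS (pH 7.5) with 2.5 mM probenecid, 1 h, 37 °C. Fluorescence read 3 min after agonist addition, excitation 488 nm. […] Ratio is MT1 EC50/MT2 EC50.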

[16] = molecular target: T2, Melatonin receptor type 1B; experiment: Agonist activity at human MT2 receptor expressed in CHO cells coexpressing Galpha protein 16z25 assessed as increase in calcium mobilization measured for 3 mins by FLIPR assay; type: functional, cell-based; in short: as §3

T1 sequence (P48039 whole entry): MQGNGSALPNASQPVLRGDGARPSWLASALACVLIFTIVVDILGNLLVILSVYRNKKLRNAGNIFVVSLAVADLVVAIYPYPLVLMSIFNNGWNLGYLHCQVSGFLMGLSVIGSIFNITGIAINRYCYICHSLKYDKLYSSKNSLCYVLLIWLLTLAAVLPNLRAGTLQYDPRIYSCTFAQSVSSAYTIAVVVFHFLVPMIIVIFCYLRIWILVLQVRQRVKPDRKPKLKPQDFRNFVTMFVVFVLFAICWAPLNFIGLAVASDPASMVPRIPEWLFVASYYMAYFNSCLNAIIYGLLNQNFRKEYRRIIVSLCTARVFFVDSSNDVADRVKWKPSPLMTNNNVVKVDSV

half-life [1] | half-life [2] | CLint scaled [3] | CLint scaled [4] | Ratio Ki (Homo sapiens [5]) | Drug metabolism (Liver microsomes [6]) | Drug metabolism (Liver microsomes [7]) | Drug metabolism (Liver microsomes [8]) | EC50 [9] | Ki [10] | Drug metabolism (Liver microsomes [11]) | Drug metabolism (Liver microsomes [12]) | Drug metabolism (Liver microsomes [13]) | Ki [14] | Ratio EC50 (Homo sapiens [15]) | EC50 [16] | SMILES
5.5 min | 9.5 min | 262 mL/min/kg | 340 mL/min/kg | 417 | – | – | – | 9.03 nM | 0.291 nM | – | – | – | 121 nM | 181 | 0.05 nM | CCC(=O)NCCCc1cc(OC)ccc1OCc1cccc(OC)c1
6 min | 8.6 min | 290 mL/min/kg | 312 mL/min/kg | 12 | Active | Active | Active | 41.6 nM | 3.39 nM | Active | Active | Active | 39.5 nM | 171 | 0.24 nM | CCC(=O)NCCCc1cc(OC)ccc1Cc1cccc(OC)c1
5.1 min | 8.3 min | 301 mL/min/kg | 367 mL/min/kg | 40 | Active | Active | Active | 16.3 nM | 0.55 nM | Active | Active | Active | 22.2 nM | 679 | 0.024 nM | CCC(=O)NCCCc1cc(OC)ccc1CCc1cccc(OC)c1

Second part, the molecule before the results:

SMILES | half-life [1] | half-life [2] | CLint scaled [3] | CLint scaled [4] | Ratio Ki (Homo sapiens [5]) | Drug metabolism (Liver microsomes [6]) | Drug metabolism (Liver microsomes [7]) | Drug metabolism (Liver microsomes [8]) | EC50 [9] | Ki [10] | Drug metabolism (Liver microsomes [11]) | Drug metabolism (Liver microsomes [12]) | Drug metabolism (Liver microsomes [13]) | Ki [14] | Ratio EC50 (Homo sapiens [15]) | EC50 [16]
COc1ccc2[nH]cc(CCNC(C)=O)c2c1 [MELATONIN] | 73.2 min | 75.3 min | 33.1 mL/min/kg | 25.5 mL/min/kg | – | – | – | – | – | – | – | – | – | – | – | –
CCC(=O)NCCCc1cc(OC)ccc1C#Cc1cccc(OC)c1 | 18.3 min | 21.7 min | 115 mL/min/kg | 102 mL/min/kg | 527 | Active | Active | Active | 8.38 nM | 0.073 nM | Active | Active | Active | 38.2 nM | 77 | 0.11 nM
CCC(=O)NCCCc1cc(OC)ccc1-c1cccc(OC)c1 | 5.3 min | 7.5 min | 333 mL/min/kg | 353 mL/min/kg | 96 | Active | Active | Active | 2.94 nM | 0.339 nM | Active | Active | Active | 32.7 nM | 14 | 0.2 nM
